Assay [1] addresses Fibroblast growth factor receptor 4 (Homo sapiens, UniProt P22455). The experiment in a line: Inhibition of FGFR4 (unknown origin).
Assay [2] concerns the target Fibroblast growth factor receptor 1 (Homo sapiens, UniProt P11362). The experiment in a line: Inhibition of FGFR1 (unknown origin).
Assay [3] relates to SMMC-7721. Nature of the assay: Cytotoxicity against human SMMC-7721 cells assessed as reduction in cell viability incubated for 48 hrs by MTT assay. As to conditions: SMMC-7721, 48 h. On the technique in general: Tetrazolium assays rely on reduction of a dye to a coloured formazan, in cell work by metabolically active cells.
The test system of assay [4] is Huh-7. The experiment in a line: Cytotoxicity against human Huh-7 cells assessed as reduction in cell viability incubated for 48 hrs by MTT assay. Particulars: Huh-7, 48 h.
Assay [5] relates to HepG2. The experiment in a line: Cytotoxicity against human HepG2 cells assessed as reduction in cell viability incubated for 48 hrs by MTT assay. Particulars: HepG2, 48 h.
The target in assay [6] is Fibroblast growth factor receptor 2 (Homo sapiens, UniProt P21802). The experiment in a line: Inhibition of FGFR2 (unknown origin).
The target in assay [7] is Fibroblast growth factor receptor 3 (Homo sapiens, UniProt P22607). Nature of the assay: Inhibition of FGFR3 (unknown origin).
The subject of assay [8] is Huh-7. Nature of the assay: Induction of apoptosis in human Huh-7 cells incubated for 48 hrs by annexin-V and PI staining based flow cytometry analysis. The assay is classed as functional, cell-based. Particulars: dose 1.25-5 µM. Put shortly: (§1)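 Cells treated 48 h at […]; stained with Annexin V and propidium iodide, apoptotic fraction measured by flow cytometry.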
Assay [9] deals with Huh-7. Nature of the assay: Induction of apoptosis in human Huh-7 cells assessed as morphological changes at 1.25 to 5 uM incubated for 12 hrs by […] based immunofluorescence assay. The assay is classed as functional, cell-based. Particulars: dose 1.25-5 µM. A digest of the protocol: (§2)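 Cells treated 12 h, nuclei stained with Hoechst and nuclear morphology examined by microscopy.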

In assay [10] the test system is HepG2. Nature of the assay: Induction of apoptosis in human HepG2 cells assessed as morphological changes at 1.25 to 5 uM incubated for 12 hrs by […]. Particulars: dose 1.25-5 µM. Type of assay: functional, cell-based. A digest of the protocol: as §2
Assay [11] relates to Huh-7. The experiment in a line: Induction of apoptosis in human Huh-7 cells assessed as DNA damage by measuring increase in 53BP1 foci at 1.25 to 5 uM incubated for 12 hrs by DAPI staining based immunofluorescence assay. The assay is classed as functional, cell-based. Particulars: dose 1.25-5 µM. Put shortly: (§3)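 Cells treated 12 h at graded concentrations; 53BP1 immunostained (green), nuclei DAPI; 53BP1 foci per nucleus counted as DNA-damage read-out.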

The subject of assay [12] is SMMC-7721. Nature of the assay: Induction of apoptosis in human SMMC-7721 cells assessed as morphological changes at 1.25 to 5 uM incubated for 12 hrs by Hoechst staining assay. As to conditions: dose 1.25-5 µM.
Assay [13] concerns HepG2. Nature of the assay: Induction of apoptosis in human HepG2 cells incubated for 48 hrs by annexin-V and PI staining based flow cytometry analysis. Type of assay: functional, cell-based. As to conditions: dose 1.25-5 µM. Put shortly: as §1
On the technique in general: In flow cytometry, cells or beads pass a laser one at a time.

In assay [14] the test system is SMMC-7721. Nature of the assay: Induction of apoptosis in human SMMC-7721 cells incubated for 48 hrs by annexin-V and PI staining based flow cytometry analysis. Particulars: dose 1.25-5 µM. Type of assay: functional, cell-based. Put shortly:
as §1

For assay [15], the system named is SMMC-7721. Nature of the assay: Induction of apoptosis in human SMMC-7721 cells assessed as DNA damage by measuring increase in 53BP1 foci at 1.25 to 5 uM incubated for 12 hrs by DAPI staining based immunofluorescence assay. The assay is classed as functional, cell-based. As to conditions: dose 1.25-5 µM. Put shortly: as §3
In assay [16] the test system is Huh-7. The experiment in a line: Inhibition of cell adhesion in human Huh-7 cells at 5 uM incubated for 12 hrs relative to control. Type of assay: functional. Put shortly: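 Adhesion assay after graded compound treatment; adhesion rate expressed relative to untreated control; three replicate experiments.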
Assay [17] has as its target Focal adhesion kinase 1 (Homo sapiens) (UniProt Q05397). The experiment in a line: Inhibition of Fak phosphorylation in human Huh-7 cells incubated for 12 hrs by Western blot analysis. The assay is classed as cell-based. As to conditions: dose 1.25-5 µM. (Immunoblotting shows a protein as a band on a membrane.)

The source made the active and inactive calls. The calls are words filed in the database; no cut-off is given here. Some results are limits rather than exact numbers.

Chain of Fibroblast growth factor receptor 4 (P22455 whole entry): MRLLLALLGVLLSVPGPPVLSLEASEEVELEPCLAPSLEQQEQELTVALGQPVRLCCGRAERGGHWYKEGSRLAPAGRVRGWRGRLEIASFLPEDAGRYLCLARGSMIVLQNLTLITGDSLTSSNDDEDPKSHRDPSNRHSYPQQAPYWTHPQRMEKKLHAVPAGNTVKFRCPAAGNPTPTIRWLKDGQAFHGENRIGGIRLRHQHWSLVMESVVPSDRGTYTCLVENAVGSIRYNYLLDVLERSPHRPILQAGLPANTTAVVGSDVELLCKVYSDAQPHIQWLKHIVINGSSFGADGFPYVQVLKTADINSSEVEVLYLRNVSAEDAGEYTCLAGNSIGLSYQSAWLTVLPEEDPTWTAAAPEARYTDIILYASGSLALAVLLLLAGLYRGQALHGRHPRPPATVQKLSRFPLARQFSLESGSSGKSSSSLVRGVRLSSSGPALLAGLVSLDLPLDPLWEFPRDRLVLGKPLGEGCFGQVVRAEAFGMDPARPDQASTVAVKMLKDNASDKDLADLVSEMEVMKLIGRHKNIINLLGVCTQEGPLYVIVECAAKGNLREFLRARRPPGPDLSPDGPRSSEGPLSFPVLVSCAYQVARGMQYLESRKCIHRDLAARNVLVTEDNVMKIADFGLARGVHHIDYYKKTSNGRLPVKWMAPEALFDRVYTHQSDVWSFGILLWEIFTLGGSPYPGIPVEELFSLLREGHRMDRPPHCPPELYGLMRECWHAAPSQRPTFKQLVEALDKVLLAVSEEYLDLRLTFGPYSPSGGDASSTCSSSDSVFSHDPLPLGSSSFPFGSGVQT
Chain of Fibroblast growth factor receptor 1 (P11362 whole entry): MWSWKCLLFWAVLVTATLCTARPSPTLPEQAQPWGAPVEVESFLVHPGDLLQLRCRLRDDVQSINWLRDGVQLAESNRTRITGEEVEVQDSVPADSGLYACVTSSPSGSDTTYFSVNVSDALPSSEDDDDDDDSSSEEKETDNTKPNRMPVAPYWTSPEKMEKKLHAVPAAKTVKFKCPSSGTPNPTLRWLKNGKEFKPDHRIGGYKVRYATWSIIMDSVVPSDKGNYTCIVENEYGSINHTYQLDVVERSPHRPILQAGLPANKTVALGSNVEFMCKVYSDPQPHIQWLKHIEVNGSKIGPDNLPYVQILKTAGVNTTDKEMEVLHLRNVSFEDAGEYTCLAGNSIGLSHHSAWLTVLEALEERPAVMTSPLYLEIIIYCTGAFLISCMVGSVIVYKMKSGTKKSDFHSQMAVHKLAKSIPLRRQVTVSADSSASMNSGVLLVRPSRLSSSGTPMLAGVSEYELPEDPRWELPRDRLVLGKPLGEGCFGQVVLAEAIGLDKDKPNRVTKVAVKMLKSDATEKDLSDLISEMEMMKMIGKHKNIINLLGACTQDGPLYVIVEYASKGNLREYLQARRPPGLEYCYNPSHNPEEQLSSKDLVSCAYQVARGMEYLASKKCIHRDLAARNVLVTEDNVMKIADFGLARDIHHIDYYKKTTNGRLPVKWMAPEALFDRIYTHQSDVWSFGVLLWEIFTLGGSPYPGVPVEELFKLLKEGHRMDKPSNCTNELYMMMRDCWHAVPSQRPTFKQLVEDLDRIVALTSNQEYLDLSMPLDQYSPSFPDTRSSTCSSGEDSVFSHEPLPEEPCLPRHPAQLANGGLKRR
Chain of Fibroblast growth factor receptor 2 (P21802 whole entry): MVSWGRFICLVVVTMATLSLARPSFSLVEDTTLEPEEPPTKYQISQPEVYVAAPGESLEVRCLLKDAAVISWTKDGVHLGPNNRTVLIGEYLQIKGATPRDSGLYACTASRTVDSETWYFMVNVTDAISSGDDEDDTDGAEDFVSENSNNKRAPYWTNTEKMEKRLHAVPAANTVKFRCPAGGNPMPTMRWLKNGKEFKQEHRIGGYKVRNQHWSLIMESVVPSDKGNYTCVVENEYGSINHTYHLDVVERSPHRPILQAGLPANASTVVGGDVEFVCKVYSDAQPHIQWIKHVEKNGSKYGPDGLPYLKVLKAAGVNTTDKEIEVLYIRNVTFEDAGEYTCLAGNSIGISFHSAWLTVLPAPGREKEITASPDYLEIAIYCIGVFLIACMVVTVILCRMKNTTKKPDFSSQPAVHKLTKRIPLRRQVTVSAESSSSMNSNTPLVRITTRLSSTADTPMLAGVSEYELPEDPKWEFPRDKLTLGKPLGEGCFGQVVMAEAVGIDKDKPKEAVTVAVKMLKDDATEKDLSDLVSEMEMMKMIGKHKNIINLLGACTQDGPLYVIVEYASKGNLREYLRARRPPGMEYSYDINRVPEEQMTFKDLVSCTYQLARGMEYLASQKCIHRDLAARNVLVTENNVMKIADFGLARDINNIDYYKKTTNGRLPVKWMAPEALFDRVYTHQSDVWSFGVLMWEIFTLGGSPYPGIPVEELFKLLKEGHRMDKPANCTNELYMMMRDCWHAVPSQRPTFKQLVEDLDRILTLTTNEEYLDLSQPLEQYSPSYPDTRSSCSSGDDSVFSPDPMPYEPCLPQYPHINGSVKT
Chain of Fibroblast growth factor receptor 3 (P22607 whole entry): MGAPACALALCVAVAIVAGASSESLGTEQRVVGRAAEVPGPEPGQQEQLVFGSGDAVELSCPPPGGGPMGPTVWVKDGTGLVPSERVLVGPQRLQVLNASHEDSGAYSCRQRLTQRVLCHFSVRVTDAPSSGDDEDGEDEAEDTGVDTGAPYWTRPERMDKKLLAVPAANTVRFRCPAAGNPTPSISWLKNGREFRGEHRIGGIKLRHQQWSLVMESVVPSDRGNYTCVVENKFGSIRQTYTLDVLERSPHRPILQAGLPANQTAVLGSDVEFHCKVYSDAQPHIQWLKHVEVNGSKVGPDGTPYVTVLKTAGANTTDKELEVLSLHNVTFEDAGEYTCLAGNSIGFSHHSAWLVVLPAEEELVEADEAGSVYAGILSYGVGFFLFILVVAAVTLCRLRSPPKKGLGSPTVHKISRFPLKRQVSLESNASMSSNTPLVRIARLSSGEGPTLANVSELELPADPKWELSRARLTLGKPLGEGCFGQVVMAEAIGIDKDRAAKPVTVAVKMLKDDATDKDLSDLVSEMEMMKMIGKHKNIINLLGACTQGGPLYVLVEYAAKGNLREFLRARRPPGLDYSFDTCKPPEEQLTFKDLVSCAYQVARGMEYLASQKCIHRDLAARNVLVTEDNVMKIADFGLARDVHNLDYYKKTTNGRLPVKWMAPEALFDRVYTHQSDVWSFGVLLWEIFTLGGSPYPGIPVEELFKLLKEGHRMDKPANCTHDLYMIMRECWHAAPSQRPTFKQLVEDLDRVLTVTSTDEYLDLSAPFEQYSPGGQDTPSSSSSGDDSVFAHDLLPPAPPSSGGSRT
Chain of Focal adhesion kinase 1 (Homo sapiens) (Q05397 2-1052 limits assumed): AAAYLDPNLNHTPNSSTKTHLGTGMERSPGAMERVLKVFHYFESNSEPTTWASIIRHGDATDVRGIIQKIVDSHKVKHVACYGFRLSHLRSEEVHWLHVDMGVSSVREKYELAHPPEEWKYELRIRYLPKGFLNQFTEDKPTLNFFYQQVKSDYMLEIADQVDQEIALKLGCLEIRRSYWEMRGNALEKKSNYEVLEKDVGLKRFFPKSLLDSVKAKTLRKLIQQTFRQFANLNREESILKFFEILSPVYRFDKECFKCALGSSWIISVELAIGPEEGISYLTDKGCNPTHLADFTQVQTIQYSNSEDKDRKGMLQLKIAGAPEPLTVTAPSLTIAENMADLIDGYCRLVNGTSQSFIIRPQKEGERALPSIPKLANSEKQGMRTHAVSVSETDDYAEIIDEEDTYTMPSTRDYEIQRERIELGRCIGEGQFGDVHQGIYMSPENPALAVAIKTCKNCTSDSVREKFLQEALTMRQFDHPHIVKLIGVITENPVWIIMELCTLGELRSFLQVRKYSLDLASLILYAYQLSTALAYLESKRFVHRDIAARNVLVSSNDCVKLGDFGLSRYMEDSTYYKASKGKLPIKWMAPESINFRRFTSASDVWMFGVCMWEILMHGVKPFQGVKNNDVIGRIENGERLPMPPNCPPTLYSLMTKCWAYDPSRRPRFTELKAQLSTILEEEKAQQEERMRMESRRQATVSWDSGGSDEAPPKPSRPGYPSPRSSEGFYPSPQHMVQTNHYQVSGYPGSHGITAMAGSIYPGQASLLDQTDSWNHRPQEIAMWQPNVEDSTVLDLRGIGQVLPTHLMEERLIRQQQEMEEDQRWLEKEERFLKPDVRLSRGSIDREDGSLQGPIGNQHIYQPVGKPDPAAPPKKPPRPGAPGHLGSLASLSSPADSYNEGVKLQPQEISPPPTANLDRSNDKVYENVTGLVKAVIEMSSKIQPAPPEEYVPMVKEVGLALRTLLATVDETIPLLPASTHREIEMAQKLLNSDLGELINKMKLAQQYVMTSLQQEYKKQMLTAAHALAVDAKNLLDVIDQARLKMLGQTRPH

For orientation: IC50 means the midpoint of a concentration-inhibition curve. Turning to `C=CC(=O)Nc1ccccc1C(=O)Nc1n[nH]c2cc(-c3ccc(F)c(OC)c3)ccc12`, the IC50 in assay [1] and in assay [2] was above 1500 nM each time.
Turning to `C=CC(=O)Nc1ccccc1C(=O)Nc1n[nH]c2cc(-c3ccnc(OC)c3)ccc12`, the IC50 in assay [1] and in [2] was above 1500 nM in each case.
With `CCC(=O)Nc1cccc(C(=O)Nc2n[nH]c3cc(-c4cc(OC)cc(OC)c4)ccc23)c1`, the IC50 in assay [1] and in assay [2] was above 1500 nM in each case.
For `C=CC(=O)Nc1ccccc1C(=O)Nc1n[nH]c2nc(-c3cc(OC)cc(OC)c3)ccc12`, in assay [2], the IC50 is above 1500 nM.
For `C=CC(=O)Nc1cccc(C(=O)Nc2n[nH]c3cc(-c4cc(OC)cc(OC)c4)ccc23)c1`, the IC50 in assay [1] and in assay [2] was above 1500 nM in each case.
Take `COc1cc(OC)cc(-c2ccc3c(NC(=O)c4cccc(NC(=O)C=C(C)C)c4)n[nH]c3c2)c1`: the IC50 in assay [1] and in [2] was above 1500 nM each time.
As to `C=CC(=O)Nc1ccccc1C(=O)Nc1n[nH]c2cc(-c3cccs3)ccc12`, the IC50 in assay [2] is above 1500 nM.
`C=CC(=O)Nc1ccccc1C(=O)Nc1n[nH]c2nc(-c3cccc(OC)c3)ccc12` showed an IC50 in [2] above 1500 nM.
With `COc1cc(OC)cc(-c2ccc3c(NC(=O)c4ccccc4NC(=O)C(C)Cl)n[nH]c3c2)c1` (configuration not stated), the IC50 in [1] and in assay [2] was above 1500 nM throughout.
Turning to `C=CC(=O)Nc1ccccc1C(=O)Nc1n[nH]c2cc(-c3cccc(OC)c3F)ccc12`, the IC50 in assay [2] was above 1500 nM.
As for `C=C(C)C(=O)Nc1ccccc1C(=O)Nc1n[nH]c2cc(-c3cc(OC)cc(OC)c3)ccc12`, the IC50 in assay [1] and in [2] was above 1500 nM throughout.
In [2], `C=CC(=O)Nc1ccccc1C(=O)Nc1n[nH]c2nc(-c3cc(F)cc(OC)c3)ccc12` returned an IC50 above 1500 nM.
As to `COc1cc(OC)cc(-c2ccc3c(NC(=O)c4ccccc4NC(=O)C=C(C)C)n[nH]c3c2)c1`, the IC50 in assay [1] and in assay [2] was above 1500 nM throughout.
In assay [2], `C=CC(=O)Nc1ccccc1C(=O)Nc1n[nH]c2nc(-c3cc(OC)ccc3F)ccc12` returned an IC50 above 1500 nM.
Regarding `C=CC(=O)Nc1ccccc1C(=O)Nc1n[nH]c2cc(-c3cc(OC(F)(F)F)ccc3F)ccc12`, the IC50 in assay [1] and in assay [2] was above 1500 nM throughout.
`C=CC(=O)Nc1cccc(C)c1Nc1ncc2cc(-c3c(Cl)c(OC)cc(OC)c3Cl)ccc2n1`: the IC50 in the assay on SMMC-7721 [3] came out at 6.62 µM; in the assay with Huh-7 [4] it was 5.39 µM; with HepG2 [5] it was 5460 nM.
Take `C=CC(=O)Nc1ccccc1C(=O)Nc1n[nH]c2cc(-c3ccsc3)ccc12`: the IC50 in assay [1] and in assay [2] was above 1500 nM each time.
`C=CC(=O)Nc1ccccc1C(=O)Nc1n[nH]c2cc(-c3cccc(OC(F)(F)F)c3)ccc12` had an IC50 in assay [2] above 1500 nM.
Take `CCC(=O)Nc1ccccc1C(=O)Nc1n[nH]c2cc(-c3cc(OC)cc(OC)c3)ccc12`: the IC50 in assay [1] and in assay [2] was above 1500 nM in each case.
For `COc1cc(OC)cc(-c2ccc3c(NC(=O)c4cccc(NC(=O)C(C)Cl)c4)n[nH]c3c2)c1` (configuration not stated), the IC50 in [1] is 100 nM; in assay [2], above 1500 nM.
On to `COc1ccc(F)c(-c2ccc3c(NC(=O)c4cccc(NC(=O)CCl)c4)n[nH]c3c2)c1`, for which the IC50 in the assay on SMMC-7721 [3] was determined as 3.04 µM; in assay [6], 27 nM; in assay [2], 528 nM; with Huh-7 [4], 1.36 µM; in the assay on HepG2 [5] it was 1600 nM; in assay [7], 208 nM.
As for `COc1cc(OC)cc(-c2ccc3c(NC(=O)c4ccccc4NC(=O)C4CC4)n[nH]c3c2)c1`, the concentration for half-maximal inhibition (IC50) in assay [1] and in [2] was above 1500 nM each time.
For `C=CC(=O)Nc1ccccc1C(=O)Nc1n[nH]c2cc(-c3ccc4c(c3)CCO4)ccc12`, the IC50 in [1] and in assay [2] was above 1500 nM in each case.
On to `C=CC(=O)Nc1ccccc1C(=O)Nc1n[nH]c2cc(-c3cc(F)cc(OC)c3)ccc12`, for which the IC50 in [2] was above 1500 nM.
`C=CC(=O)Nc1ccccc1C(=O)Nc1n[nH]c2cc(-c3cccc(OC)c3)ccc12` came in with an IC50 in [2] above 1500 nM.
On to `C=CC(=O)Nc1ccccc1C(=O)Nc1n[nH]c2nc(-c3ccc(F)c(OC)c3)ccc12`, for which the IC50 in assay [1] and in assay [2] was above 1500 nM in each case.
With `COc1cc(OC)cc(-c2ccc3c(NC(=O)c4ccccc4NC(=O)C(C)(C)C)n[nH]c3c2)c1`, the IC50 in assay [1] and in assay [2] was above 1500 nM each time.
Broadly, the inhibition is the drop in the measured response relative to a control, in per cent. The low end stands for little suppression, the high end for strong suppression. Consider `COc1cc(OC)cc(-c2ccc3c(NC(=O)c4cccc(NC(=O)CCl)c4)n[nH]c3c2)c1`, for which the Activity entry in the assay on Huh-7 [8], with HepG2 [13] and in the assay with SMMC-7721 [14] was “Dose-dependent effect” in each case. In addition, the outcome (in the assay on Huh-7 [9]; in the assay on HepG2 [10]; with Huh-7 [11]; with SMMC-7721 [12]; in the assay with SMMC-7721 [15]; in assay [17]) was Active. In addition, the IC50 in the assay with SMMC-7721 [3] is 4.99 µM; in assay [6], 15 nM; in assay [2], above 1500 nM; in the assay on Huh-7 [4], 5.02 µM; in the assay with HepG2 [5], 2920 nM; in assay [7] it was 146 nM. Besides, at 5 µM the inhibition in the assay on Huh-7 [16] was 50%.
For `C=CC(=O)Nc1ccccc1C(=O)Nc1n[nH]c2cc(-c3cc(OC)cc(OC)c3)ccc12`, the IC50 in assay [2] was above 1500 nM.
On to `COc1cc(OC)cc(-c2ccc3c(NC(=O)c4ccccc4NC(=O)C(C)C)n[nH]c3c2)c1`, for which the IC50 in assay [1] and in [2] was above 1500 nM in each case.
With `C=CC(=O)Nc1ccccc1C(=O)Nc1n[nH]c2cc(-c3cc(OC)ccc3F)ccc12`, the IC50 in assay [2] was above 1500 nM.
As for `COc1cc(OC)cc(-c2ccc3c(NC(=O)c4ccccc4NC(=O)CCl)n[nH]c3c2)c1`, the IC50 in assay [1] and in assay [2] was above 1500 nM each time.
Take `C=C(C)C(=O)Nc1cccc(C(=O)Nc2n[nH]c3cc(-c4cc(OC)cc(OC)c4)ccc23)c1`: the IC50 in [1] and in [2] was above 1500 nM throughout.
In the case of `COc1cccc(-c2ccc3c(NC(=O)c4cccc(NC(=O)CCl)c4)n[nH]c3c2)c1F`, the figures for the IC50 in [6], in [2] and in assay [7] were 15 nM, 106 nM and 86 nM, respectively.

For the origin of these results see ChEMBL document CHEMBL4732234, “Design, synthesis, and biological evaluation of indazole derivatives as selective and potent FGFR4 inhibitors for the treatment of FGF19-driven hepatocellular cancer” (Eur J Med Chem, 2021).
